This is an account of results in ChEMBL document CHEMBL1139323, “Radiosynthesis, in vitro and in vivo evaluation of 123I-labeled anandamide analogues for mapping brain FAAH” (Bioorg Med Chem, 2009).

For data set [1], the target named is T1, Fatty-acid amide hydrolase 1 (Rattus norvegicus, UniProt P97612).
T1 sequence (P97612 whole entry): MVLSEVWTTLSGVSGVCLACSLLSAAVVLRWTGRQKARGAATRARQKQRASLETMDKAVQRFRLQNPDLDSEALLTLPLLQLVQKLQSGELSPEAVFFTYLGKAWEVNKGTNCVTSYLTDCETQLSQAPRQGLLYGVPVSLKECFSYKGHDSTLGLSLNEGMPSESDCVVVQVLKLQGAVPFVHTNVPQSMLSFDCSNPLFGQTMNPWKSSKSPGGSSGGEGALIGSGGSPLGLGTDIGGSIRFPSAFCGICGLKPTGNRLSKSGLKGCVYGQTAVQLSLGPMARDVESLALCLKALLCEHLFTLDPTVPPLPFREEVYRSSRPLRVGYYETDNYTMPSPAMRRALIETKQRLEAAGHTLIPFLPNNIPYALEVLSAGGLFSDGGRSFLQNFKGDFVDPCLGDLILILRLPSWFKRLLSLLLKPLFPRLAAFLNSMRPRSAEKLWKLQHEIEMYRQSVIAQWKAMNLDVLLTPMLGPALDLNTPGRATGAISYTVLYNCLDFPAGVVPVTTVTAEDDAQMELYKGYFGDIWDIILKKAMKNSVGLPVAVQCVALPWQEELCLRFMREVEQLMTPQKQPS
Description: Inhibition of rat recombinant FAAH assessed as [3H]AEA hydrolysis. The procedure, abridged: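 Recombinant rat FAAH fused to maltose binding protein, 1.2 µg per assay, in 10 mM Tris-HCl pH 7.6 with 1 mM EDTA. Test compound at ten concentrations (5 µM–1.5 nM), no preincubation. [3H]-AEA added at 2 µM final, 10 min at 37 °C. Stopped with chloroform/methanol; [3H]-ethanolamine in aqueous phase counted by scintillation. Three experiments; sigmoidal variable-slope fit of % control.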

For the next data set, the species on record is Mus musculus. Description: Stability in NMRI mouse by HPLC. It counts as ADME, organism-based. Particulars: in vivo; call rule not given here. The procedure, abridged: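 Three male mice injected with about 200 µCi 123I-tracer in ethanol/saline (8:92) and killed at 3 min. Plasma and brain extracted with acetonitrile and centrifuged. Supernatant run on C18 HPLC (acetonitrile/water/formic acid 80:20:0.1, 6 ml/min); 0.5-min fractions gamma-counted, plus radio-TLC.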

Data set [2] concerns the target T1, Fatty-acid amide hydrolase 1. Description: Inhibition of rat recombinant FAAH assessed as [3H]AEA hydrolysis preincubated before [3H]AEA substrate addition. The procedure, abridged:
(§1)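 Recombinant MBP-rat FAAH (1.2 µg/assay) in 10 mM Tris-HCl pH 7.6, 1 mM EDTA. Compound used at levels giving 20%, 50% and 80% inhibition and preincubated with enzyme for 15, 30 or 60 min. 2 µM [3H]-AEA then added, 10 min at 37 °C. Aqueous [3H]-ethanolamine counted by scintillation; IC50 by sigmoidal variable-slope fit.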

For data set [3] the target is unchanged. Briefly: Inhibition of rat recombinant FAAH assessed as [3H]AEA hydrolysis preincubated 15 mins before [3H]AEA substrate addition. The procedure, abridged:
as §1

Data set [4] has the same target. Description: Inhibition of rat recombinant FAAH assessed as [3H]AEA hydrolysis preincubated 30 mins before [3H]AEA substrate addition. The procedure, abridged: as §1
Data set [5] shares this target. Briefly: Inhibition of rat recombinant FAAH assessed as [3H]AEA hydrolysis preincubated 60 mins before [3H]AEA substrate addition. The procedure, abridged: as §1
Data set [6] relates to Stomach. Description: Drug uptake in NMRI mouse stomach at 4 to 5 uCi, iv after 1 hr post injection. It counts as ADME, organism-based. Particulars: in vivo. The procedure, abridged:
(§2)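 Adult male NMRI mice (20–25 g) given 4–5 µCi of 123I-tracer iv via tail vein in ethanol/saline (8:92). Killed by cervical dislocation under isoflurane at set times, n = 3 per time point. Organs removed and weighed, radioactivity gamma-counted. Uptake expressed as %ID/g tissue ± SD.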

The test system of data set [7] is Brain. Briefly: Stability in NMRI mouse brain at 3 uCi. It counts as ADME, tissue-based. The procedure, abridged: (§3)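 Brain and EDTA plasma from three male NMRI mice, kept on ice, spiked ex vivo with 3 µCi 123I-tracer. Extracted with acetonitrile and centrifuged; supernatant and pellet gamma-counted for extraction efficiency. Supernatant analysed by radio-TLC (silica, hexane/ethyl acetate 4:6) and C18 HPLC (acetonitrile/water/formic acid 80:20:0.1), fractions gamma-counted.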

The next data set has as its system Plasma. Description: Stability in NMRI mouse plasma at 3 uCi. The data set is classed as ADME, cell-free. The procedure, abridged: as §3
Data set [8] is described as follows: Drug uptake in NMRI mouse small intestine at 4 to 5 uCi, iv after 10 mins post injection. The data set is classed as ADME, organism-based. Particulars: in vivo. The procedure, abridged: as §2
Data set [9] has as its system Brain. Briefly: Drug uptake in NMRI mouse brain at 4 to 5 uCi, iv after 3 mins post injection. The data set is classed as ADME, organism-based. Particulars: in vivo, 0.05 h. The procedure, abridged:
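Adult male NMRI mice (20–25 g) given 4–5 µCi radiotracer iv via tail vein in 200 µl ethanol/saline (8:92). Killed by cervical dislocation under isoflurane at set times after injection, n = 3 per time point. Brain removed and weighed, radioactivity gamma-counted. Uptake given as %ID/g tissue ± SD.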

A short description of data set [10]: Drug uptake in NMRI mouse large intestine at 4 to 5 uCi, iv after 10 mins post injection. It counts as ADME, organism-based. Particulars: in vivo. The procedure, abridged:
as §2

Data set [11] deals with Stomach. Briefly: Drug uptake in NMRI mouse stomach at 4 to 5 uCi, iv after 1 min post injection. The data set is classed as ADME, organism-based. Particulars: in vivo. The procedure, abridged:
as §2

Data set [12] concerns Brain. Briefly: Drug uptake in NMRI mouse brain at 4 to 5 uCi, iv after 10 mins post injection. The data set is classed as ADME, organism-based. Particulars: in vivo. The procedure, abridged:
as §2

On to `CCCCC/C=C\C/C=C\CCCCCCCC(=O)NCCO` [LINOLEOYLETHANOLAMIDE], for which the IC50 in [1] (read-out: IC50) was 7.58 µM; in [1] (read-out: pIC50 (converted)), 7.59 µM.
For `CCCCC/C=C\C/C=C\CCCCCCCC(=O)NCCI`, the result in the data set filed under Mus musculus was Active. Moreover, the IC50 in data set [1] (read-out: IC50) came out at 5.78 µM; in data set [2], 6.2 µM; in data set [3], 6.66 µM; in [4] it was 7.64 µM; in data set [5] it was 7.33 µM.
As to `CCCCC/C=C\C/C=C\CCCCCCCC(=O)NCC[123I]`, the Drug uptake came out at 24.57 % ID/g with Stomach [6]; 1.84 % ID/g in data set [8]; 1.23 % ID/g in the data set on Brain [9]; 1.33 % ID/g in [10]; 2.58 % ID/g with Stomach [11]. For the same compound, the Stability in the data set with Brain [7] and with Plasma was 94% each time.
For the compound `CCCCC/C=C\C/C=C\C/C=C\C/C=C\CCCC(=O)NCC[123I]`, the Drug uptake in the data set with Stomach [6] came out at 17.74 % ID/g; in data set [8], 1.46 % ID/g; in the data set on Brain [12], 0.579 % ID/g; in data set [10], 1.04 % ID/g; with Stomach [11] it was 3.1 % ID/g. For the same compound, the Stability in the data set on Brain [7] is recorded as 89%; in the data set on Plasma, 92%.
Regarding `CCCCC/C=C\C/C=C\C/C=C\C/C=C\CCCC(=O)NCCI`, the outcome in the data set filed under Mus musculus was Active. For the same compound, the IC50 in data set [1] (read-out: IC50) worked out at 3.14 µM; in data set [2], 4.31 µM; in [3], 7.93 µM; in [4] it was 9.89 µM; in data set [5] it was 10.1 µM.
